Data taken from ChEMBL document CHEMBL5532737, “Lead Identification of Novel Naphthyridine Derivatives as Potent SOS1 Inhibitors” (ACS Med Chem Lett, 2024).
Activity calls are given as the source filed them. The rule behind the calls is not given here.

Columns and labels:
[1] = Inhibition of ERK phosphorylation in human PC-9 cells incubated for 1 hr by HTRF analysis; assay type: cell-based; settings: PC-9, 1 h
SOS1-KRAS = SOS1-KRAS (Homo sapiens, UniProt Q07889); experiment: Inhibition of SOS1/KRAS G12C mutant (unknown origin) protein-protein interaction incubated for 2 hrs by HTRF analysis; assay type: protein-complex assay
SOS1-KRAS, sequence (Q07889 whole entry, looked up, stated change not applied): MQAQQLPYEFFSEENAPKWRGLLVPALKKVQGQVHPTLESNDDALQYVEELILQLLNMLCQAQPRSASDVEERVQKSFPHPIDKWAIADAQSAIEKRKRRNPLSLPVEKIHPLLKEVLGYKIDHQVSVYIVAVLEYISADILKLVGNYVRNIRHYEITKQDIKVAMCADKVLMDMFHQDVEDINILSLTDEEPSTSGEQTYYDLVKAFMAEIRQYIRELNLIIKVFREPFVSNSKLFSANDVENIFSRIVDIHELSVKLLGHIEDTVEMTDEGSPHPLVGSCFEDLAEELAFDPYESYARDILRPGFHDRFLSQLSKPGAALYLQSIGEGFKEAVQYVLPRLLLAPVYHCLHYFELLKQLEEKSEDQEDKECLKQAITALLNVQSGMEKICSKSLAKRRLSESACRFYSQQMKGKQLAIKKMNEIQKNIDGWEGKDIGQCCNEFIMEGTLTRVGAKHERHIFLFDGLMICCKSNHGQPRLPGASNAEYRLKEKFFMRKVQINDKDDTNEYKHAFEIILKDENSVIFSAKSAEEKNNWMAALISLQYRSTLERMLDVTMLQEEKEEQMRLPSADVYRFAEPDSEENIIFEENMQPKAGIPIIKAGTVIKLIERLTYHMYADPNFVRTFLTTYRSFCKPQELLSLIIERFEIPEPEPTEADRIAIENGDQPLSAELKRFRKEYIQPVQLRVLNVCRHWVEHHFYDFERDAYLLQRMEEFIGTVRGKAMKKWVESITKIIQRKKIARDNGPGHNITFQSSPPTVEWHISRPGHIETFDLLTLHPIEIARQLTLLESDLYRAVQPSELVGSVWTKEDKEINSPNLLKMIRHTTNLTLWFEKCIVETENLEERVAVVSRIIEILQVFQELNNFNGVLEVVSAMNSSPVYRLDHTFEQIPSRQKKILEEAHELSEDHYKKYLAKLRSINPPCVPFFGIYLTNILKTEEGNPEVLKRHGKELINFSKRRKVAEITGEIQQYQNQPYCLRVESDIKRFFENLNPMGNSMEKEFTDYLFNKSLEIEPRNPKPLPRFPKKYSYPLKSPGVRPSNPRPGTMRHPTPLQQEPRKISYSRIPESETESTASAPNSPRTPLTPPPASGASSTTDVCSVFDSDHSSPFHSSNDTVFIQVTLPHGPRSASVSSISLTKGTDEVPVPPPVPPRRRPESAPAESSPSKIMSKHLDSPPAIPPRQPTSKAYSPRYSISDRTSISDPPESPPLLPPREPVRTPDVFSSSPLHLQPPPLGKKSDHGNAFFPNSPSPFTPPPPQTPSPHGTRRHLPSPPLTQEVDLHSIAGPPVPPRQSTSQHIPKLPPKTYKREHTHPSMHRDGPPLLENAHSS

[2] = Elimination half life in ICR mouse at 1 mg/kg, iv measured upto 24 hrs by LCMS analysis; assay type: ADME, organism-based; settings: in vivo, read-out: beta t1/2 (converted)
How it was run: (§1)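 Mice were dosed once orally at 5 mg/kg or intravenously at 1 mg/kg, both in solution in 5% DMSO + 95% (20% HP-β-CD). Cmax is the highest observed plasma concentration, AUC the area under the plasma concentration–time curve, and F the bioavailability. CL is reported as elimination rate and t1/2 as elimination half-life.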

[3] = Oral bioavailability in ICR mouse at 5 mg/kg measured upto 24 hrs by LCMS analysis; assay type: ADME, organism-based; settings: in vivo; how it was run: as §1
[4] = Cmax in ICR mouse at 5 mg/kg, po measured upto 24 hrs by LCMS analysis; assay type: ADME, organism-based; settings: in vivo; how it was run: as §1
[5] = AUC in ICR mouse at 5 mg/kg, po measured upto 24 hrs by LCMS analysis; assay type: ADME, organism-based; settings: in vivo; how it was run: as §1
[6] = Clearance in ICR mouse at 1 mg/kg, iv measured upto 24 hrs by LCMS analysis; assay type: ADME, organism-based; settings: in vivo; how it was run: as §1
Cytochrome P450 1A2 = target: T1, Cytochrome P450 1A2 (Homo sapiens, UniProt P05177); experiment: Inhibition of CYP1A2 in human liver microsomes incubated for 5 mins by LC-MS/MS analysis; assay type: ADME, Microsome
T1 sequence (P05177 whole entry): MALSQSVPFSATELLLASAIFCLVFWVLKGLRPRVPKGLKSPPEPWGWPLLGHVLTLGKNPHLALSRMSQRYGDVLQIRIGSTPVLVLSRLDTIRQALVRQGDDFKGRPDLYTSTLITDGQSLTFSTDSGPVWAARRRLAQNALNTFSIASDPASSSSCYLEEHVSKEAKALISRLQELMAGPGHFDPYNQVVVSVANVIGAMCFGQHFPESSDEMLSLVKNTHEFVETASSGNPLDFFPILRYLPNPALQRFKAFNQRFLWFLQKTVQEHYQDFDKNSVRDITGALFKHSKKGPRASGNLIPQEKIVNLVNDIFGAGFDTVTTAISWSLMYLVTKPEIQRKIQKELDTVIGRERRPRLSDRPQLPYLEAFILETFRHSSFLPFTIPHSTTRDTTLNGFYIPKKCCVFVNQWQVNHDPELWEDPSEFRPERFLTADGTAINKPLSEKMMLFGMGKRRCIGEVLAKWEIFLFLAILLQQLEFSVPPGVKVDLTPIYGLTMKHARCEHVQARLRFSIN

[7] = Plasma protein binding in mouse assessed as unbound fraction incubated for 4 hrs by LC-MS/MS analysis; assay type: ADME, cell-free
Cytochrome P450 2C9 = Cytochrome P450 2C9 (Homo sapiens, UniProt P11712); experiment: Inhibition of CYP2C9 in human liver microsomes incubated for 5 mins by LC-MS/MS analysis; assay type: ADME, Microsome
Cytochrome P450 2C9, sequence (P11712 whole entry): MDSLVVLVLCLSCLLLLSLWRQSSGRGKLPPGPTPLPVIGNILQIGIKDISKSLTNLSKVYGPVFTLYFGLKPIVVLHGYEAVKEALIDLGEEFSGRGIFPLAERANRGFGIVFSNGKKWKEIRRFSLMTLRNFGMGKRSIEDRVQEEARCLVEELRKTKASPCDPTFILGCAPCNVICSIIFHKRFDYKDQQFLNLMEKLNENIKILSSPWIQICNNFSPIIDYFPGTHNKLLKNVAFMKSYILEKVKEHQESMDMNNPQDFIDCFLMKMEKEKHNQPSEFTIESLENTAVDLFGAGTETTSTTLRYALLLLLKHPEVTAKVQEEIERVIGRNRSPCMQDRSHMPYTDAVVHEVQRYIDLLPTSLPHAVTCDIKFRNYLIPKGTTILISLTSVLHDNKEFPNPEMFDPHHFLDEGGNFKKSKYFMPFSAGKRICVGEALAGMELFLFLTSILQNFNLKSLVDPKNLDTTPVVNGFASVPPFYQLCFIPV

[8] = Plasma protein binding in human assessed as unbound fraction incubated for 4 hrs by LC-MS/MS analysis; assay type: ADME, cell-free
[9] = Drug concentration in mouse plasma at 50 mg/kg, po measured for 8 hrs; assay type: ADME, organism-based; settings: in vivo
How it was run: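 Mice received a single 50 mg/kg dose, and the unbound drug concentration in plasma was followed over time.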

NCI-H358 [10] = experiment: Antitumor activity against human NCI-H358 cells harboring KRAS G12C mutant xenografted in BALB/c mouse assessed as reduction in ERK phosphorylation at 50 mg/kg, po measured for 2 to 24 hrs; assay type: functional, organism-based; settings: time 2-24 hrs
How it was run: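 Tumor samples from NCI-H358 xenograft mice were assayed for p-ERK levels at 2 and 24 h after drug treatment. Plasma drug concentrations were measured at the same time points. Data are given as mean ± SEM.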

Cytochrome P450 2C19 = Cytochrome P450 2C19 (Homo sapiens, UniProt P33261); experiment: Inhibition of CYP2C19 in human liver microsomes incubated for 5 mins by LC-MS/MS analysis; assay type: ADME, Microsome
Cytochrome P450 2C19, sequence (P33261 whole entry): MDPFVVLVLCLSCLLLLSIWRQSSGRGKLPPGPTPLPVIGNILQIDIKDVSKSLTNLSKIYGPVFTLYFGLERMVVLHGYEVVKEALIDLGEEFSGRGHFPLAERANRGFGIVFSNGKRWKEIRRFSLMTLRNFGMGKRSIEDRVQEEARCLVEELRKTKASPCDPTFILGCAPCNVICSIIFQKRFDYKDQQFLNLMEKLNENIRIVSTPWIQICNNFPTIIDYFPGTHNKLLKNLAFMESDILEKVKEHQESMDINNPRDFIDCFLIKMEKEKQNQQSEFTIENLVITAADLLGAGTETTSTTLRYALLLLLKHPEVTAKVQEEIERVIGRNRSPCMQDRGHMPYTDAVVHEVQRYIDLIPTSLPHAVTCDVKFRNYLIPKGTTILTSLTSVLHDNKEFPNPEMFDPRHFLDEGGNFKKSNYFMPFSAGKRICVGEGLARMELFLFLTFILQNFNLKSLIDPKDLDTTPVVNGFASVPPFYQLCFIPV

Cytochrome P450 2D6 = Cytochrome P450 2D6 (Homo sapiens, UniProt P10635); experiment: Inhibition of CYP2D6 in human liver microsomes incubated for 5 mins by LC-MS/MS analysis; assay type: ADME, Microsome
Cytochrome P450 2D6, sequence (P10635 whole entry): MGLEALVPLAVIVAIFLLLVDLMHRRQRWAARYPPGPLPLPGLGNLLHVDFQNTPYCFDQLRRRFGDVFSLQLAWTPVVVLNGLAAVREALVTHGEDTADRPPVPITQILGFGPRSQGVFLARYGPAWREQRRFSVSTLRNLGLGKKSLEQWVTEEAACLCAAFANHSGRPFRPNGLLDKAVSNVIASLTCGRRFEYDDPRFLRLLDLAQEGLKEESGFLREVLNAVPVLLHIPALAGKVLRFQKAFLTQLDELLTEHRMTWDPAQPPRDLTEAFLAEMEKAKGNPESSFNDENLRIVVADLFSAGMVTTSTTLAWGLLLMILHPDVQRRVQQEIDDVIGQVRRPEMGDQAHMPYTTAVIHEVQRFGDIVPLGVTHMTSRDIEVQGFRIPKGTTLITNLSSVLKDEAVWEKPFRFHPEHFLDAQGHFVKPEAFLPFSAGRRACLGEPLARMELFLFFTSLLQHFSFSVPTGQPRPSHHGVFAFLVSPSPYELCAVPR

Cytochrome P450 3A4 = Cytochrome P450 3A4 (Homo sapiens, UniProt P08684); experiment: Inhibition of CYP3A4 in human liver microsomes incubated for 5 mins by LC-MS/MS analysis; assay type: ADME, Microsome
Cytochrome P450 3A4, sequence (P08684 whole entry): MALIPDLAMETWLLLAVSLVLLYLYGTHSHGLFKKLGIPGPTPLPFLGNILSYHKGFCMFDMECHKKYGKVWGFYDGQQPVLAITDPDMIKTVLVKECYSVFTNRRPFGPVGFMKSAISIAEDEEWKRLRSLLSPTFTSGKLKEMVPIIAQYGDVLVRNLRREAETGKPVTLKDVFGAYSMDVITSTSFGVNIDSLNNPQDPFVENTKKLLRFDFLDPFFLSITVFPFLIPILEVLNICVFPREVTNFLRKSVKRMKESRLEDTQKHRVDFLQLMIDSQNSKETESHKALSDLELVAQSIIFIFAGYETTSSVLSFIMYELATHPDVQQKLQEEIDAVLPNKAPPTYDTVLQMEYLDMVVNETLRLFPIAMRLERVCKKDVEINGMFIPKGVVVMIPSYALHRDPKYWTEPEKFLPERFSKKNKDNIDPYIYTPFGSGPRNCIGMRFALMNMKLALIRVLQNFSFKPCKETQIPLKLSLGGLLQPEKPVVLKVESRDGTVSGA

[11] = Plasma protein binding in rat assessed as unbound fraction incubated for 4 hrs by LC-MS/MS analysis; assay type: ADME, cell-free
[12] = Plasma protein binding in dog assessed as unbound fraction incubated for 4 hrs by LC-MS/MS analysis; assay type: ADME, cell-free, Canis lupus familiaris
NCI-H358 [13] = experiment: Antiproliferative activity against human NCI-H358 cells harboring KRAS G12C mutant assessed as inhibition of cell proliferation incubated for 5 days by celltiter-glo 3D assay; assay type: functional, cell-based; settings: NCI-H358, 120 h
[14] = target: Voltage-gated inwardly rectifying potassium channel KCNH2 (Homo sapiens, UniProt Q12809); experiment: Inhibition of hERG transfected in HEK293 cells by whole-cell manual patch clamp assay; assay type: toxicity, cell-based
Voltage-gated inwardly rectifying potassium channel KCNH2, sequence (Q12809 whole entry): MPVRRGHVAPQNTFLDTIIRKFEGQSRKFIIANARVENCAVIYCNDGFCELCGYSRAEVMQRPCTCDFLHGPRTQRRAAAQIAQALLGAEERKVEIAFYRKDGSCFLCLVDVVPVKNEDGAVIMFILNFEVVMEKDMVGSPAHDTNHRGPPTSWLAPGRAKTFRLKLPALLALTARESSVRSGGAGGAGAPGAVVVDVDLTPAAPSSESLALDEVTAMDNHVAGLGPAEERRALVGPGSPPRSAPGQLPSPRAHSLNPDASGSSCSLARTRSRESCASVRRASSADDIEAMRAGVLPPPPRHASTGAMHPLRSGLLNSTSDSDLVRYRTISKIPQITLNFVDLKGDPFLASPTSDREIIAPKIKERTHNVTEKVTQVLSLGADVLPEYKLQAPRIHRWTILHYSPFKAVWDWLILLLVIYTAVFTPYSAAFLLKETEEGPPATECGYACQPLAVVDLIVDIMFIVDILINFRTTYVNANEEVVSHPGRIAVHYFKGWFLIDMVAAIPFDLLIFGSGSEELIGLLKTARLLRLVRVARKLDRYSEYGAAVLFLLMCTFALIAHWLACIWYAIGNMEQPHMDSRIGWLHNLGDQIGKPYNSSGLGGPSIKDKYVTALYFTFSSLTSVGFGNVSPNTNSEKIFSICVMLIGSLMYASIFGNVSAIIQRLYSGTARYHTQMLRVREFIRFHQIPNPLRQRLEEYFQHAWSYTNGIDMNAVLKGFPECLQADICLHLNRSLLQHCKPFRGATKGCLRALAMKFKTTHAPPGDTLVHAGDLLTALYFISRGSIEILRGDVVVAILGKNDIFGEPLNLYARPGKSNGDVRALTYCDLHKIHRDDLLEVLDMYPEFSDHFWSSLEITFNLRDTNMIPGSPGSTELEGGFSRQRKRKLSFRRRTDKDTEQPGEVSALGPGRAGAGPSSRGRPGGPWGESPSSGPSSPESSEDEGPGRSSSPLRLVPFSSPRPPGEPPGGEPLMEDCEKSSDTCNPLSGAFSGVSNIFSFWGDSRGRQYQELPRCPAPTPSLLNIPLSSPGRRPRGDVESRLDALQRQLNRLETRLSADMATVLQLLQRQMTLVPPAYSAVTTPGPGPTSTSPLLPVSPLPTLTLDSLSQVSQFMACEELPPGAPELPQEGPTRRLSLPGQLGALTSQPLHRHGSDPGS

NCI-H358 [15] = experiment: Antitumor activity against human NCI-H358 cells harboring KRAS G12C mutant xenografted in BALB/c mouse assessed as tumor growth inhibition at 50 mg/kg, po measured after 28 days; assay type: functional; settings: NCI-H358, 672 h, time 28 day, read-out: TGI
How it was run: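 Subcutaneous NCI-H358 (KRAS G12C) xenograft mice given the drug orally. Efficacy is expressed as tumour growth inhibition (TGI), shown as mean ± SEM and compared with the vehicle group on day 28 (P < 0.05). Tumour p-ERK and plasma drug levels were measured 2 and 24 h after treatment.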

NCI-H358 [16] = experiment: Antitumor activity against human NCI-H358 cells harboring KRAS G12C mutant xenografted in BALB/c mouse assessed as reduction in ERK phosphorylation at 50 mg/kg, po measured after 28 days; assay type: functional, organism-based; settings: time 28.0 day
[17] = Toxicity against BALB/c mouse xenografted with human NCI-H358 cells harboring KRAS G12C mutant assessed as body weight loss at 50 mg/kg, po measured after 28 days; assay type: organism-based; settings: in vivo, 672 h, time 28 day

SMILES	IC50 [1] [nM]	IC50 (SOS1-KRAS) [nM]	further results
COc1cc2nccc(N[C@H](C)c3cccc(C(F)F)c3F)c2cc1OC	548	11	
COc1cc2nccc(N[C@H](C)c3cccc(C(F)F)c3F)c2cc1C1CCNCC1	798	14	
COc1cc2nccc(N[C@H](C)c3cccc(C(F)F)c3F)c2cc1N1CCS(=O)(=O)CC1	17	8.6	half-life [2]: 1.75 h; bioavailability [3]: 5%; Cmax [4]: 10 ng/mL; AUC at 24 h [5]: 29 ng·h/mL; clearance [6]: 127 mL/min/kg
C[C@@H](Nc1ccnc2cnc(N3CCOCC3)cc12)c1cccc(C(F)F)c1F	349	7	
C[C@@H](Nc1ccnc2cnc(N3CCS(=O)(=O)CC3)cc12)c1cccc(C(F)F)c1F	56	5.2	half-life [2]: 1.18 h; bioavailability [3]: 36%; Cmax [4]: 136 ng/mL; AUC at 24 h [5]: 406 ng·h/mL; clearance [6]: 67 mL/min/kg
CC(=O)N1CCC(c2cc3c(N[C@H](C)c4cccc(C(F)F)c4F)ccnc3cn2)CC1	77	9.7	half-life [2]: 0.88 h; bioavailability [3]: 25%; Cmax [4]: 424 ng/mL; AUC at 24 h [5]: 578 ng·h/mL; clearance [6]: 40 mL/min/kg
CC(=O)N1CCN(c2cc3c(N[C@H](C)c4cccc(C(F)F)c4F)ccnc3cn2)CC1	54	5.8	half-life [2]: 1.53 h; IC50 (Cytochrome P450 1A2): 17500 nM; bioavailability [3]: 81%; fraction unbound at 4 h [7]: 0.0675; IC50 (Cytochrome P450 2C9): 5690 nM; fraction unbound at 4 h [8]: 0.0481; Cmax [4]: 714 ng/mL; AUC at 24 h [5]: 1950 ng·h/mL; Drug uptake [9]: Active; Activity (NCI-H358 [10]): Active; IC50 (Cytochrome P450 2C19): 3160 nM; clearance [6]: 35 mL/min/kg; IC50 (Cytochrome P450 2D6): 11100 nM; IC50 (Cytochrome P450 3A4): > 50000 nM; fraction unbound at 4 h [11]: 0.0529; fraction unbound at 4 h [12]: 0.0545; IC50 (NCI-H358 [13]): 322 nM; IC50 [14]: 2450 nM; inhibition in vivo at 50 mg/kg (NCI-H358 [15]): 76%
CC(=O)N1CCC(c2cc3c(N[C@H](C)c4cccc(C(F)F)c4F)ccnc3cn2)C1 (some centres undefined)	167	22	
COc1cc2nccc(N[C@H](C)c3cccc(C(F)F)c3F)c2cc1O[C@H]1CCN(C)C1	295	15	
COc1cc2nccc(N[C@H](C)c3cccc(C(F)F)c3F)c2cc1O[C@H]1CCN(C(=O)C2CC2)C1	92	10	
C[C@@H](Nc1ccnc2cnc(N3CCC(O)CC3)cc12)c1cccc(C(F)F)c1F	156	8.5	
C[C@@H](Nc1ccnc2cnc(O[C@H]3CCOC3)cc12)c1cccc(C(F)F)c1F	770	15	
C[C@@H](Nc1ccnc2cnc(N3CCN(C)C(=O)C3)cc12)c1cccc(C(F)F)c1F	130	6.9	
CC(=O)NC1CCN(c2cc3c(N[C@H](C)c4cccc(C(F)F)c4F)ccnc3cn2)CC1	490	12	
COc1cc2nccc(N[C@H](C)c3cccc(C(F)F)c3F)c2cc1C1CCN(C(C)=O)CC1	1030	11	
COc1cc2nccc(N[C@H](C)c3cccc(C(F)F)c3F)c2cc1O[C@H]1CCNC1	497	6	
COc1cc2nccc(N[C@H](C)c3cccc(C(F)F)c3F)c2cc1O[C@H]1CCN(C(C)=O)C1	45	3.8	half-life [2]: 0.45 h; bioavailability [3]: 19%; Cmax [4]: 77 ng/mL; AUC at 24 h [5]: 152 ng·h/mL; clearance [6]: 107 mL/min/kg
COc1cc2nccc(N[C@H](C)c3cccc(C(F)F)c3F)c2cc1N1CCN(C(C)=O)CC1	30	8.8	
C[C@@H](Nc1ccnc2cnc(N3CCN(S(C)(=O)=O)CC3)cc12)c1cccc(C(F)F)c1F		13	
COc1cc2nccc(N[C@H](C)c3cccc(C(F)F)c3F)c2cc1O[C@H]1CCOC1	212	6.7	
COc1cc2nccc(N[C@H](C)c3cccc(C(F)F)c3F)c2cc1OC1CCNCC1	1070	13	
COc1cc2nccc(N[C@H](C)c3cccc(C(F)F)c3F)c2cc1O[C@H]1CCN(C(=O)C2CCOCC2)C1	73	13	
COc1cc2nccc(N[C@H](C)c3cccc(C(F)F)c3F)c2cc1C1CC1	1070	23	
COc1cc2nc(C)nc(N[C@H](C)c3cc(N)cc(C(F)(F)F)c3)c2cc1O[C@H]1CCOC1	299		Activity (NCI-H358 [16]): Active; Activity [17]: Non-Toxic; IC50 (NCI-H358 [13]): 90 nM; inhibition in vivo at 50 mg/kg (NCI-H358 [15]): 49%
